The record followed here is PubChem BioAssay.

Activity calls are given as the source filed them. Cut-off read from the data, not from the text of the source, unless noted: active = inhibition above about 30%; inactive = the rest.

Assay [1] can be described thus: Her2 expression decrease, cell viability multiplex – SKBR3 breast tumor cells, AlphaScreen, ATP viability, primary screen (AID 461;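 active = Her2 level under about 52% in both replicate screens, with viability over 70% of control, limit read from the data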;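 for Her2 level: lower value means less Her2 protein in the cells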;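 for viability: percent of carrier control wells set as 100% viability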). The conditions noted are these: SKBR3 Her2 protein level, 18-24 h, measured here: SKBR3 viability, ATP luminescence, at 10 µM.
In assay [2] the target is Receptor tyrosine-protein kinase erbB-2 (Homo sapiens) (UniProt P04626). The description is as above. The note with it: 18-24 h, at 10 µM, stronger effect = lower value.
Chain of Receptor tyrosine-protein kinase erbB-2 (Homo sapiens) (P04626 whole entry, looked up): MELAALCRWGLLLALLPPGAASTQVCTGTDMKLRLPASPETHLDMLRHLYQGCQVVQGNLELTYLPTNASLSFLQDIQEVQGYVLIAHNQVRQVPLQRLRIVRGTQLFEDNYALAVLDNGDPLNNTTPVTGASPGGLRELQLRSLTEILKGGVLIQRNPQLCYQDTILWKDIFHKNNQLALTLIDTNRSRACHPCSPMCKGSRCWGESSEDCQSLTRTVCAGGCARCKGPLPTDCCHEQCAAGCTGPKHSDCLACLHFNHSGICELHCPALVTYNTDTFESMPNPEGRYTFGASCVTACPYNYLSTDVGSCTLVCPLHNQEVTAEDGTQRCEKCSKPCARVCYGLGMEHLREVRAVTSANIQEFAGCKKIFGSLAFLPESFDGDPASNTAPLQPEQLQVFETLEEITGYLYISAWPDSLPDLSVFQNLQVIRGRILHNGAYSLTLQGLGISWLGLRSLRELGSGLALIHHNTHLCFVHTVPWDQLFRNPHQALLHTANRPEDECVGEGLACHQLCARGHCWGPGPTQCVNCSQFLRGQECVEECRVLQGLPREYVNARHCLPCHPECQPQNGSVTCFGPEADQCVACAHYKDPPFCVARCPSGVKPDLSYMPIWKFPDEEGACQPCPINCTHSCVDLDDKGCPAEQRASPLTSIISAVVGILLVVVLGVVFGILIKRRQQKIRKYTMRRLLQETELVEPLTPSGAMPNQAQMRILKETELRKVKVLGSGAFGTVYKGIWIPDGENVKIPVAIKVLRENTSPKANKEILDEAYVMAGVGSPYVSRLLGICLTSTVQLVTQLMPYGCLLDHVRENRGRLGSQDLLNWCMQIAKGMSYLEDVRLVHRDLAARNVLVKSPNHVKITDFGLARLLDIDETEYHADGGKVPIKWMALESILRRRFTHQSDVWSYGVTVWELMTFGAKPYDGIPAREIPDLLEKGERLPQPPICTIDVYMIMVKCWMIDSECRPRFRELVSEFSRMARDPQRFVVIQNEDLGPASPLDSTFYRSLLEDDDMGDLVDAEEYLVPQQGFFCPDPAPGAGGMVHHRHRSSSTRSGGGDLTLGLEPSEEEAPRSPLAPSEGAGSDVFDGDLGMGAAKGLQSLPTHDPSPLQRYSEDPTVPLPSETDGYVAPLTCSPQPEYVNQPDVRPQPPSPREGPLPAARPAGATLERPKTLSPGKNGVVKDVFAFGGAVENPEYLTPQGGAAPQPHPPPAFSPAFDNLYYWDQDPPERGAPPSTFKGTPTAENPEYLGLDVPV
Assay [3] is described as follows: reduced viability of SK-BR-3 breast cancer cells – cell-based, 24 h, human, pilot screen (AID 572;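 active = viability at or below 10% of carrier control in both of two separate runs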;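 note: compound exposure lasted between 18 and 24 h rather than exactly 24 h; 100% = carrier-treated control wells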). The note with it: SK-BR-3 viability, CellTiter-Glo luminescence, at 10 µM, stronger effect = lower value.
A short description of assay [4]: HUVEC growth inhibition – cell-based, human, primary screen (AID 575;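 active = viability at or below 30% in both replicate assays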;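 note: 100% = median of untreated cell wells with 0.1% DMSO on each plate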). The note with it: HUVEC proliferation, CellTiter-Glo luminescence, 72 h; at 10 µM; stronger effect = lower value. The essentials: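 Test system – primary HUVEC, no more than 12 passages · Dosing – one dose, 10 µM final, 0.1% DMSO · Times – 72 h treatment at 37 °C · Measured by – ATP-based CellTiter-Glo luminescent read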
For orientation: In ATP-based viability assays light output follows the ATP content of the culture.

Assay [5] in a line: H69AR cell proliferation blockers – human, duplicate replicates, primary screen (AID 580;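 active = viability at or under a set limit in both replicates, limit being median viability minus 3 SD, cut at about 48% in these data, passing the limit was not always enough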;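 note: 100% = mean luminescence of untreated wells and 0% = no signal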). The conditions noted are these: H69AR lung tumor cells viability, ATP luminescence, 72 h; at 10 µM; stronger effect = lower value.
The nature of assay [6]: MRP1 drug-resistance reversers in H69AR cells – cell-based, doxorubicin co-treatment, pilot screen (AID 601;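 active = viability loss from added drug above about 55%, and viability with drug at most 40%, in both replicates, limit read from the data, passing the limit was not always enough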). The note with it: CellTiter-Glo, 72 h, at 10 µM; for differential viability (reversal): stronger effect = higher value.
Assay [7] in a line: yeast transport mutant growth inhibition pilot in 384-well plates, post-Golgi transport modulator project (AID 636; in the data active = inhibition above about 31%). The conditions noted are these: absorbance 615 nm, about 18 h, stronger effect = higher value.
The nature of assay [8]: growth suppression of yeast trafficking mutant, preliminary HTS, modulators of trafficking downstream of Golgi apparatus project, 1536-format plate, OD 615 nm (AID 637). The note with it: yeast transport mutant growth, absorbance 615 nm, 18 h; stronger effect = higher value.
Setting [9] is: H69AR cells + 2 uM doxorubicin, measured here: viability with 2 uM doxorubicin, stronger effect = lower value.
Where [10] appears, read: H69AR cells, compound alone cytotoxicity.

Broadly, the viability is a read-out of living cells in per cent, often relative to untreated cells. Broadly, the inhibition is the drop in the measured response relative to a control, in per cent. `C=CCOc1nc2c(c(=O)n(C)c(=O)n2C)n1Cc1c(Cl)cccc1Cl`: the viability in assay [1] is 97.5%; in assay [3], 97.5% (inactive); in assay [4], 94.9% (inactive); in assay [5], 80.4% (inactive); in assay [6] (setting [9]), 18.3%; in assay [6] (setting [10]) it was 80.4%. Also, the Her2 level in assay [2] was 83% (inactive). In assay [6] (H69AR cells + 2 uM doxorubicin), the differential viability (reversal) is 62% (active). In addition, the inhibition is -3.92% (inactive) in assay [7] and 11.9% (inactive) in assay [8].

Regarding `CCCn1c2ccccc2c2nnc(SCC(=O)Nc3ncccn3)nc21`, the viability in assay [1] was 105%; in assay [3], 105% (inactive); in assay [4], 93.4% (inactive); in assay [5] it was 87.6% (inactive); in assay [6] (setting [9]), 77.4%; in assay [6] (setting [10]), 87.6%. Further, the Her2 level in assay [2] was 75.5% (inactive). For the same compound, the differential viability (reversal) in assay [6] (H69AR cells + 2 uM doxorubicin) was 10.3% (inactive). Moreover, the inhibition in assay [7] was -0.53% (inactive); in assay [8], -2.36% (inactive).

For `Cc1cc(C)n2nc(S(=O)(=O)N(C)Cc3ccccc3)nc2n1`, the viability in assay [1] is 80%; in assay [3], 80% (inactive); in assay [4], 122% (inactive); in assay [5] it was 93.4% (inactive); in assay [6] (setting [9]), 89.2%; in assay [6] (setting [10]) it was 93.4%. Also, in assay [2], the Her2 level was 91% (inactive). For the same compound, the differential viability (reversal) in assay [6] (H69AR cells + 2 uM doxorubicin) was 4.15% (inactive). Also, the figures for the inhibition in assay [7] and in assay [8] were -7.16% (inactive) and -5.67% (inactive), respectively.

With `CCOC(=O)N1CCN(CC(=O)c2c(C)[nH]c3ccccc23)CC1`, the viability in assay [1] is 94%; in assay [3], 94% (inactive); in assay [4] it was 79.9% (inactive); in assay [5], 75.2% (inactive); in assay [6] (setting [9]) it was 83.1%; in assay [6] (setting [10]), 75.2%. The Her2 level in assay [2] is 98% (inactive). Besides, the differential viability (reversal) in assay [6] (H69AR cells + 2 uM doxorubicin) was -7.93% (inactive). Also, the values for the inhibition in assay [7] and in assay [8] were -5.41% (inactive) and -3.93% (inactive), respectively.

Regarding `CC(C)[C@H](NC(=O)OC(C)(C)C)c1nnc(SCC(=O)Nc2ccc(Br)cc2)o1`, the viability in assay [1] is 96.5%; in assay [3], 96.5% (inactive); in assay [4] it was 87.5% (inactive); in assay [5], 93.9% (inactive); in assay [6] (setting [9]) it was 88.1%; in assay [6] (setting [10]) it was 93.9%. In addition, the Her2 level in assay [2] is 108% (inactive). Moreover, the differential viability (reversal) in assay [6] (H69AR cells + 2 uM doxorubicin) is 5.79% (inactive). The inhibition in assay [7] is -1.17% (inactive); in assay [8], -14% (inactive).

On to `COc1cccc(/C=N/n2c(C)nc3ccccc32)c1OC`, for which the viability in assay [1] is 91%; in assay [3], 91% (inactive); in assay [4], 52.1% (inactive); in assay [5], 91.9% (inactive); in assay [6] (setting [9]) it was 88.3%; in assay [6] (setting [10]), 91.9%. For the same compound, in assay [2], the Her2 level was 93.5% (inactive). The differential viability (reversal) in assay [6] (H69AR cells + 2 uM doxorubicin) was 3.66% (inactive). Further, the inhibition is -2.4% (inactive) in assay [7] and -6.35% (inactive) in assay [8].

Regarding `CS(=O)(=O)N1CCN(c2ccccc2NC(=O)c2ccc(-c3ccc(Cl)cc3Cl)o2)CC1`, the viability in assay [1] is 78.5%; in assay [3] it was 78.5% (inactive); in assay [4] it was 76.7% (inactive); in assay [5], 86.4% (inactive); in assay [6] (setting [9]), 76.2%; in assay [6] (setting [10]) it was 86.4%. In assay [2], the Her2 level is 96.5% (inactive). Moreover, in assay [6] (H69AR cells + 2 uM doxorubicin), the differential viability (reversal) is 10.2% (inactive). For the same compound, the inhibition in assay [7] is -2.93% (inactive); in assay [8] it was -3.49% (inactive).

As for `O=C(CCSc1ccccc1)N1CCOCC1`, the viability in assay [1] is 94%; in assay [3], 94% (inactive); in assay [4], 96.7% (inactive); in assay [5] it was 93.5% (inactive); in assay [6] (setting [9]) it was 94.4%; in assay [6] (setting [10]), 93.5%. Further, the Her2 level in assay [2] was 98.5% (inactive). Moreover, the differential viability (reversal) in assay [6] (H69AR cells + 2 uM doxorubicin) was -0.87% (inactive). The figures for the inhibition in assay [7] and in assay [8] were -5.39% (inactive) and -2.13% (inactive), respectively.

Take `CCC1Oc2ccc(C)cc2N(CC(=O)N(Cc2cccnc2)Cc2ccc(C)o2)C1=O` (stereo not given): the viability in assay [1] is 93%; in assay [3], 93% (inactive); in assay [4], 83.7% (inactive); in assay [5], 74.8% (inactive); in assay [6] (setting [9]) it was 33.7%; in assay [6] (setting [10]), 74.8%. Moreover, in assay [2], the Her2 level was 84% (inactive). In assay [6] (H69AR cells + 2 uM doxorubicin), the differential viability (reversal) was 41.1% (inactive). Besides, the figures for the inhibition in assay [7] and in assay [8] were -6.27% (inactive) and 6.56% (inactive), respectively.

On to `Cc1coc2cc3oc(=O)c4c(c3cc12)CCC4`, for which the viability in assay [1] was 111%; in assay [3], 111% (inactive); in assay [4] it was 85.1% (inactive); in assay [5] it was 104% (inactive); in assay [6] (setting [9]), 97.2%; in assay [6] (setting [10]), 104%. In assay [2], the Her2 level is 81.5% (inactive). In assay [6] (H69AR cells + 2 uM doxorubicin), the differential viability (reversal) is 6.42% (inactive). Moreover, the inhibition in assay [7] was -2.7% (inactive); in assay [8], -2.86% (inactive).

Turning to `CCCS(=O)(=O)N1CCC(C(=O)N2CCCC2)CC1`, the viability in assay [1] was 112%; in assay [3] it was 112% (inactive); in assay [4], 115% (inactive); in assay [5], 95% (inactive); in assay [6] (setting [9]) it was 91.1%; in assay [6] (setting [10]), 95%. The Her2 level in assay [2] was 93% (inactive). Also, the differential viability (reversal) in assay [6] (H69AR cells + 2 uM doxorubicin) was 3.92% (inactive). In addition, the inhibition was -3.55% (inactive) in assay [7] and -0.82% (inactive) in assay [8].

Consider `CCOC(=O)N1CCN(c2c(N3CCN(c4ccccc4OC)CC3)c(=O)c2=O)CC1`, for which the viability in assay [1] is 94.5%; in assay [3] it was 94.5% (inactive); in assay [4], 109% (inactive); in assay [5], 84.2% (inactive); in assay [6] (setting [9]), 75.5%; in assay [6] (setting [10]), 84.2%. For the same compound, the Her2 level in assay [2] is 104% (inactive). Moreover, the differential viability (reversal) in assay [6] (H69AR cells + 2 uM doxorubicin) was 8.68% (inactive). Also, the inhibition was -4% (inactive) in assay [7] and -7.38% (inactive) in assay [8].

Turning to `CCOC(=O)c1[nH]c(C)c(C(=O)N2CCN(c3ccc(F)cc3)CC2)c1C`, the viability in assay [1] is 107%; in assay [3], 107% (inactive); in assay [4], 107% (inactive); in assay [5], 92.3% (inactive); in assay [6] (setting [9]) it was 90.2%; in assay [6] (setting [10]) it was 92.3%. Further, the Her2 level in assay [2] was 84% (inactive). Further, the differential viability (reversal) in assay [6] (H69AR cells + 2 uM doxorubicin) is 2.1% (inactive). In addition, the results for the inhibition in assay [7] and in assay [8] were -2.37% (inactive) and -4.44% (inactive), respectively.

For the compound `CCS(=O)(=O)N1CCC(C(=O)NC2CCCCCCC2)CC1`, the viability in assay [1] was 98%; in assay [3], 98% (inactive); in assay [4], 108% (inactive); in assay [5] it was 97.5% (inactive); in assay [6] (setting [9]), 89.6%; in assay [6] (setting [10]), 97.5%. The Her2 level in assay [2] is 110% (inactive). Also, the differential viability (reversal) in assay [6] (H69AR cells + 2 uM doxorubicin) was 7.86% (inactive). For the same compound, the inhibition in assay [7] is -0.51% (inactive); in assay [8] it was -1.5% (inactive).

In the case of `Cc1cccc2cc(CN(CC3CCCO3)C(=O)c3cnccn3)c(=O)[nH]c12` (stereo not given), the viability in assay [1] is 116%; in assay [3] it was 116% (inactive); in assay [4], 96.9% (inactive); in assay [5], 85.1% (inactive); in assay [6] (setting [9]), 87.9%; in assay [6] (setting [10]), 85.1%. Besides, the Her2 level in assay [2] is 105% (inactive). Further, the differential viability (reversal) in assay [6] (H69AR cells + 2 uM doxorubicin) was -2.77% (inactive). The results for the inhibition in assay [7] and in assay [8] were -1.43% (inactive) and -0.67% (inactive), respectively.

Take `O=C(CN1C(=O)c2cccc3cccc1c23)N1CCN(c2ccccc2)CC1`: the viability in assay [1] is 100%; in assay [3], 100% (inactive); in assay [4], 111% (inactive); in assay [5], 113% (inactive); in assay [6] (setting [9]), 89.5%; in assay [6] (setting [10]) it was 113%. In addition, the Her2 level in assay [2] was 103% (inactive). For the same compound, the differential viability (reversal) in assay [6] (H69AR cells + 2 uM doxorubicin) is 23.3% (inactive). Besides, the inhibition in assay [7] is 1.49% (inactive); in assay [8], -1.5% (inactive).
